This passage reports relative activity ratio results from PubChem BioAssay AID624314 (The Scripps Research Institute Molecular Screening Center, 2012).

Calls of active or inactive are those of the source.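 How the source made its calls: active means relative activity ratio above 1.25 at every tested dose; inactive means the rest.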

In the test the test system is HEK293 3B-HSD promoter CAT reporter, ELISA absorbance. Nature of the test: 3B-HSD promoter reporter expression modulators, late-stage follow-up, counter-screen for DAX1 (NR0B1) inhibitor project, cell-based, absorbance (AID 624314). The conditions noted are these: at 100 µM (top of the series). Put shortly: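 Schedule: compound exposure 16 h at 37 °C; Assay system: HEK293 cells transfected with full-length DAX-1, SF-1, HSD3B2-promoter CAT reporter; Replicates: triplicate testing per concentration; Dosing: three-point twofold dilution series, nominal top 100 µM; Measured by: CAT EIA absorbance; Evaluation: CAT signal relative to DMSO-treated wells.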
Background: A counterscreen serves to expose hits that act by an unwanted route or on another target.

On to `Cn1c(=O)n(C)c2cc(C(=O)Nc3ccc4c(c3)OCO4)ccc21`, for which the relative activity ratio is 0.34 (inactive).
To `Cn1c(=O)n(C)c2cc(C(=O)Nc3ccc4c(c3)OCCO4)ccc21` belongs 0.26 (inactive).
